Results pooled from the literature.
Target: Casein kinase I isoform gamma-3 (CSNK1G3, Homo sapiens, UniProt Q9Y6M4)

COc1ccc2[nH]c3c4[nH]c5ccc(OC)cc5c4c4c(c3c2c1)C(=O)NC4=O
remaining binding (binding; 1 µM): 100%

Cc1cc(O)c(-c2ccc([C@@H](C)CN(C)C)cc2)c2c1[nH]c(=O)c1sccc12
inhibition (enzyme activity, inhibitor; 0.1 µM): -4.11%

C=CC(=O)N1CCC([C@@H]2CCNc3c(C(N)=O)c(-c4ccc(Oc5ccccc5)cc4)nn32)CC1
inhibition (enzyme activity, inhibitor; 1 µM): 0%

N#Cc1ccc2nc(Nc3ccc(N4CCOCC4)c(Cl)c3)[nH]c2c1
ΔTm (thermal stability, DSF; 30 µM): 3.3 °C

Cc1ccc(NC(=O)c2ccnc(C(F)(F)F)c2)cc1-c1cc(OCCO)nc(N2CCOCC2)c1
remaining binding (binding; 1 µM): 100%

CO[C@@H]1[C@H](N(C)C(=O)c2ccccc2)C[C@H]2O[C@]1(C)n1c3ccccc3c3c4c(c5c6ccccc6n2c5c31)C(=O)NC4
inhibition (enzyme activity, inhibitor; 1 µM): 0%

CCCCC(=O)Nc1ccc(-c2ccc3ncn(CCC)c(=O)c3c2)cn1
remaining binding (binding, competition with immobilised ligand; 0.5 µM): 85%

C1=C/COCc2cc(ccc2OCCN2CCCC2)Nc2nccc(n2)-c2cccc(c2)COC/1
remaining signal (cell-free assay; 0.1 µM): 100%
